Measured values taken from ChEMBL document CHEMBL4257478, “Design, synthesis and evaluation of (R)-3-(7-(methyl(7H-pyrrolo[2,3-d]pyrimidin-4-yl)amino)-5-azaspiro[2.4]heptan-5-yl)-3-oxopropanenitrile as a JAK1-selective inhibitor” (Medchemcomm, 2018).

Key:
[1] = Half life in Sprague-Dawley rat at 10 mg/kg, po after 0.25 to 24 hrs by LC-MS/MS method; format: ADME, organism-based; conditions: in vivo
How it was run: (§1)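 Male Sprague Dawley rats, 7-8 weeks old, n=4 per group. IV dose 5 mg/kg free base in 10% ethanol/90% PEG400; oral dose 10 mg/kg as corn oil suspension after 16 h fast. Blood taken 0.08-24 h (IV) or 0.25-24 h (PO). Plasma diluted in acetonitrile with internal standard, analysed by LC-MS/MS, parameters by non-compartmental analysis.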

Rattus norvegicus [2] = test: Antiarthritic activity in adjuvant-induced SPF LEW/SsNSlc rat arthritis model assessed as paw thickness at 5 mg/kg, po qd measured on 14 days; format: functional
How it was run: (§2)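 Lewis rats were 10 weeks old after 2 weeks acclimation. Immunized s.c. at the tail base with 0.1 mL complete Freund's adjuvant containing 10 mg/mL heat-killed mycobacterium. From day 12 post-immunization (day 1), n=10 per group, oral dosing once daily for 14 days, vehicle corn oil. Clinical score and hind paw measured twice weekly.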

[3] = Half life in Sprague-Dawley rat at 5 mg/kg, iv after 0.08 to 24 hrs by LC-MS/MS method; format: ADME, organism-based; conditions: in vivo; how it was run: as §1
[4] = target: Voltage-gated inwardly rectifying potassium channel KCNH2 (Homo sapiens, UniProt Q12809); test: Inhibition of human ERG expressed in HEK293 cells after 5 mins by automated planar patch clamp method; format: cell-based
Voltage-gated inwardly rectifying potassium channel KCNH2, sequence (Q12809 whole entry): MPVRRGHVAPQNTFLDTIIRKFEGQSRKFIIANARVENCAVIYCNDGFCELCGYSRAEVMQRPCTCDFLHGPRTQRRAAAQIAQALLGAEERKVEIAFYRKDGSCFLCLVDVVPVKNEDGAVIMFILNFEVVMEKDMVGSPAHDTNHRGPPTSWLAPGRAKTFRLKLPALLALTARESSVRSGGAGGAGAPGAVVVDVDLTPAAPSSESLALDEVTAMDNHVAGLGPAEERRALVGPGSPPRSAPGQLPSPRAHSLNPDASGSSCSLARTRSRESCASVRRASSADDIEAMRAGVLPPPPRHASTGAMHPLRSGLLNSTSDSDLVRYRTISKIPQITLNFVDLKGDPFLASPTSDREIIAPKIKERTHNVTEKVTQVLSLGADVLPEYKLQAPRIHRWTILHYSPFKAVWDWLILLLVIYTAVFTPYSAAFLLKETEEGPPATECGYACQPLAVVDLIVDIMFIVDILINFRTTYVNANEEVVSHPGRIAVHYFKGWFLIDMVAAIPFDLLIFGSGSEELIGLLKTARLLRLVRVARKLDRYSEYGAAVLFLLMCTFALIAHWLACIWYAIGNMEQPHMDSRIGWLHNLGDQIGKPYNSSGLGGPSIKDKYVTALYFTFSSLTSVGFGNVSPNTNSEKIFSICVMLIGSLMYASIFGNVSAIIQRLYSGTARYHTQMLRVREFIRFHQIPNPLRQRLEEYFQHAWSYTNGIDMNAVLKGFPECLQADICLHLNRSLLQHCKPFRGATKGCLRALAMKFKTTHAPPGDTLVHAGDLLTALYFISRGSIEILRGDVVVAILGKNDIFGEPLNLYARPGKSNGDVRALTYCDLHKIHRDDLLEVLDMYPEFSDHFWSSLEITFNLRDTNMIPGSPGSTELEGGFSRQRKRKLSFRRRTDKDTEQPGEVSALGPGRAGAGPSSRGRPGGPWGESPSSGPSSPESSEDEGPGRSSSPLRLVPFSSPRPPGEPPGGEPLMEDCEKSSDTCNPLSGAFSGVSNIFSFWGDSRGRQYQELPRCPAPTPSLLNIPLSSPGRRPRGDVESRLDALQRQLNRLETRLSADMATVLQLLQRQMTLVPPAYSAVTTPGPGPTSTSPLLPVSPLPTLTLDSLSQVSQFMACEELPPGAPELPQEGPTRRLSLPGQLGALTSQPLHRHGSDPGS

Rattus norvegicus [5] = test: Antiarthritic activity in adjuvant-induced SPF LEW/SsNSlc rat arthritis model assessed as paw thickness at 20 mg/kg, po qd measured on day 14; format: functional; how it was run: as §2
[6] = Tmax in Sprague-Dawley rat at 10 mg/kg, po after 0.25 to 24 hrs by LC-MS/MS method; format: ADME, organism-based; conditions: in vivo
How it was run: (§3)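 Male Sprague Dawley rats, 7–8 weeks old, n=4, fasted 16 h. Free base given at 10 mg/kg po as a corn oil suspension (5 mL/kg); a 5 mg/kg iv arm used 10% ethanol/90% PEG400. Plasma sampled 0.25–24 h, acetonitrile-precipitated with internal standard, and measured by LC-MS/MS. Parameters derived by non-compartmental analysis.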

[7] = MRT in Sprague-Dawley rat at 10 mg/kg, po after 0.25 to 24 hrs by LC-MS/MS method; format: ADME, organism-based; conditions: in vivo; how it was run: as §1
Rattus norvegicus [8] = test: AUC (0 to t) in Sprague-Dawley rat at 10 mg/kg, po after 0.25 to 24 hrs by LC-MS/MS method; format: ADME, organism-based; parameters: time lower 0.25 hr, dose 10 mg/kg, time upper 24 hr, route oral; conditions: in vivo; how it was run: as §1
Rattus norvegicus [9] = test: AUC (0 to t) in Sprague-Dawley rat at 5 mg/kg, iv after 0.08 to 24 hrs by LC-MS/MS method; format: ADME, organism-based; parameters: time upper 24 hr, time lower 0.08 hr, dose 5 mg/kg, route intravenous; conditions: in vivo; how it was run: as §1
[10] = Oral bioavailability in Sprague-Dawley rat at 10 mg/kg after 0.25 to 24 hrs by LC-MS/MS method; format: ADME, organism-based; conditions: in vivo; how it was run: as §3
Rattus norvegicus [11] = test: AUC (0 to infinity) in Sprague-Dawley rat at 10 mg/kg, po after 0.25 to 24 hrs by LC-MS/MS method; format: ADME, organism-based; parameters: dose 10 mg/kg, route oral, time infinity; conditions: in vivo; how it was run: as §1
Rattus norvegicus [12] = test: Antiarthritic activity in adjuvant-induced SPF LEW/SsNSlc rat arthritis model assessed as paw thickness at 10 mg/kg, po qd measured on day 14; format: functional; how it was run: as §2
[13] = Cmax in Sprague-Dawley rat at 10 mg/kg, po after 0.25 to 24 hrs by LC-MS/MS method; format: ADME, organism-based; parameters: dose 10 mg/kg, route oral; conditions: in vivo; how it was run: as §1
[14] = MRT in Sprague-Dawley rat at 5 mg/kg, iv after 0.08 to 24 hrs by LC-MS/MS method; format: ADME, organism-based; conditions: in vivo; how it was run: as §1
Rattus norvegicus [15] = test: AUC (0 to infinity) in Sprague-Dawley rat at 5 mg/kg, iv after 0.08 to 24 hrs by LC-MS/MS method; format: ADME, organism-based; parameters: dose 5 mg/kg, time infinity, route intravenous; conditions: in vivo; how it was run: as §1
[16] = target: Tyrosine-protein kinase JAK2 (Homo sapiens, UniProt O60674); test: Inhibition of human JAK2 using KTFCGTPEYLAPEVRREPRILSEEEQEMFRDFDYIADWC as substrate after 40 mins in presence of [gamma-33P-ATP] by scintillation counting method
Tyrosine-protein kinase JAK2, sequence (O60674 whole entry): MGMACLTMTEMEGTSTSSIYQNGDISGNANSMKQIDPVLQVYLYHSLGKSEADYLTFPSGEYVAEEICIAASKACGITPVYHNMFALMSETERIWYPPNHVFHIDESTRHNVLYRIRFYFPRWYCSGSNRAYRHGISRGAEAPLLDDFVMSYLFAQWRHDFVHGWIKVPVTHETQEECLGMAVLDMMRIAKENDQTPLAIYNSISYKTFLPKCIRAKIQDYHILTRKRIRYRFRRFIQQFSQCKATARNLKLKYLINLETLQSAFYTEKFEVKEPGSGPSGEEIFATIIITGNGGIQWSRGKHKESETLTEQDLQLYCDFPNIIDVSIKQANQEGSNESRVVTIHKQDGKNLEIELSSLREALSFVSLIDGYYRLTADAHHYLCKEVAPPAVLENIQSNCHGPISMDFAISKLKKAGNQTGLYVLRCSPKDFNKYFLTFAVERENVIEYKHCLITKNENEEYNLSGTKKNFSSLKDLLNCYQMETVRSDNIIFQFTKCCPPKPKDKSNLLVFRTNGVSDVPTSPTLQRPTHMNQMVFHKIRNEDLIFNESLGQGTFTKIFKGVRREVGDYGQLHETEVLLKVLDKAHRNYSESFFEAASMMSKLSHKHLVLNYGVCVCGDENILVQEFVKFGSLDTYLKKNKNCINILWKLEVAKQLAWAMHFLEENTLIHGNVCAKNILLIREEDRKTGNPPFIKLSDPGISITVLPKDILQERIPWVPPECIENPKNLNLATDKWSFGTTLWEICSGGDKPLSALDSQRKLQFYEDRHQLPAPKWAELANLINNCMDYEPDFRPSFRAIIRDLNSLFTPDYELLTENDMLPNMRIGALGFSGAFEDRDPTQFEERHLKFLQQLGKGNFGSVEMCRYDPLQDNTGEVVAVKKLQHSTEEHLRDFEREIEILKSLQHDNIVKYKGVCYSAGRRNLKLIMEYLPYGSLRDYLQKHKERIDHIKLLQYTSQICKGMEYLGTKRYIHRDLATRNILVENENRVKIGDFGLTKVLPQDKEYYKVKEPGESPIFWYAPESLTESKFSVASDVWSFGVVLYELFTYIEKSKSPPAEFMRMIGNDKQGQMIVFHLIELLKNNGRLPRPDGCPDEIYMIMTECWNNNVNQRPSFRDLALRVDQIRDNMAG

[17] = target: Tyrosine-protein kinase JAK1 (Homo sapiens, UniProt P23458); test: Inhibition of human JAK1 using GEEPLYWSFPAKKK as substrate after 40 mins in presence of [gamma-33P-ATP] by scintillation counting method
Tyrosine-protein kinase JAK1, sequence (P23458 whole entry): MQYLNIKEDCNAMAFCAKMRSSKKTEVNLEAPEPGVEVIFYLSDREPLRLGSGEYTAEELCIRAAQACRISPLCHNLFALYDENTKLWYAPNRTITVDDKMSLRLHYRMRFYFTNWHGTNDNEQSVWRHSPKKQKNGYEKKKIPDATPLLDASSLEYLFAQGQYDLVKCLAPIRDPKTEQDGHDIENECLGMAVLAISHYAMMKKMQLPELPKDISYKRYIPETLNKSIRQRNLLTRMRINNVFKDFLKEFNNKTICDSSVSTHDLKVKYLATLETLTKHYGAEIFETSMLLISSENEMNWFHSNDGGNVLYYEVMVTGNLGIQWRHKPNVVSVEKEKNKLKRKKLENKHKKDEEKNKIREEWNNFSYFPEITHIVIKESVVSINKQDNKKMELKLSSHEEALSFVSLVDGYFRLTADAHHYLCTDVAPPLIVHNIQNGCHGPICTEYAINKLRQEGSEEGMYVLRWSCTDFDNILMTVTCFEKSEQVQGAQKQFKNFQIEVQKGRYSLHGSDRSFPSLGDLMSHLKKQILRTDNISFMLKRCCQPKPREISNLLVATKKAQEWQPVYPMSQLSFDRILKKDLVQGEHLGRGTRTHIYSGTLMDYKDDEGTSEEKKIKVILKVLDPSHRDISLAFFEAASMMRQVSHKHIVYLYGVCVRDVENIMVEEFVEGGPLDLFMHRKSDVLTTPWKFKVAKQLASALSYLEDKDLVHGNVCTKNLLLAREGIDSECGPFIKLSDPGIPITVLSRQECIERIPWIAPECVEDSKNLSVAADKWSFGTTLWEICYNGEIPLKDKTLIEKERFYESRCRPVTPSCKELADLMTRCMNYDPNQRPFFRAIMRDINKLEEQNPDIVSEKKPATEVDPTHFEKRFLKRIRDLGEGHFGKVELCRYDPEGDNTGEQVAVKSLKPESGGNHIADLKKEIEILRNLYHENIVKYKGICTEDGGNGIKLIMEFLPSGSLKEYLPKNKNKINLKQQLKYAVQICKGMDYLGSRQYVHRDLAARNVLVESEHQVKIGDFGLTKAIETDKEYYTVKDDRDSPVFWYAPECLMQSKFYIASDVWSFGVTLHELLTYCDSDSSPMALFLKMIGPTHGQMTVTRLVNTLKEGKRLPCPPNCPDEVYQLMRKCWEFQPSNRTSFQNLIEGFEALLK

half-life [1] [h]	half-life [3] [h]	Tmax [6] [h]	MRT [7] [h]	AUCt (Rattus norvegicus [8]) [ng·h/mL]	AUCt (Rattus norvegicus [9]) [ng·h/mL]	bioavailability [10] [%]	AUC (Rattus norvegicus [11]) [ng·h/mL]	Cmax [13] [ng/mL]	MRT [14] [h]	AUC (Rattus norvegicus [15]) [ng·h/mL]	IC50 [16] [nM]	IC50 [17] [nM]	SMILES	Activity (Rattus norvegicus [2]) [mm]	IC50 [4] [nM]	Activity (Rattus norvegicus [5]) [mm]	Activity (Rattus norvegicus [12]) [mm]
2.1	1.2	0.3	3.1	1900	900	110	2100	1000	1.1	920	–	–	CN(c1ncnc2[nH]ccc12)[C@H]1CN(C(=O)CC#N)CC12CC2	10.33	120000	10.2	10.21
–	–	–	–	–	–	–	–	–	–	–	180	7.2	CCS(=O)(=O)N1C[C@H](N(C)c2ncnc3[nH]ccc23)C2(CC2)C1	–	–	–	–
